From ChEMBL document CHEMBL4765297, “In silico/in vitro screening and hit evaluation identified new phenothiazine anti-prion derivatives” (Eur J Med Chem, 2020)
Activity calls are given as the source filed them.

Assays:
ScN2a [1] = assay: Anti-prion activity against RML prion protein in mouse N2a cells assessed as Scrapie prion protein level at 1 uM in presence of proteinase K by Western blotting analysis relative to control; type: cell-based
Outline: (§1)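 ScN2a or ScGT1 cells chronically infected with RML or 22L prions (N2a in MEM/10% FBS; GT1 in DMEM/10% FBS) treated 4 days with compound (DMSO stock diluted in EtOH, then medium; final DMSO ≤0.1%). Immunoblot with anti-PrP Fab W226, ECL, densitometry, normalized to untreated control (100%).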

ScN2a [2] = assay: Anti-prion activity against RML prion protein in mouse N2a cells assessed as Scrapie prion protein level at 1 uM in absence of proteinase K by Western blotting analysis relative to control; type: cell-based; outline: as §1
N2a [3] = assay: Cytotoxicity against mouse N2a cells assessed as reduction in cell viability incubated for 30 mins by Calcein assay; type: cell-based; conditions: 0.5 h
Outline: (§2)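 N2a, ScN2a, GT1 or ScGT1 cells seeded (2.5×10^4/mL MEM for N2a lines; 3×10^4/mL DMEM for GT1 lines), settled 1 day. Treated at 0.1, 1 and 10 µM for 5 days at 37 °C, 5% CO2. Read-outs: MTT (5 mg/mL, 3 h, DMSO/2-propanol solubilization, A590); CCK-8 (4 h, A450); calcein-AM (2.5 µM added, 30 min, 492/525 nm). Viability threshold 80%.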

N2a [4] = assay: Cytotoxicity against mouse N2a cells assessed as reduction in cell viability incubated for 3 hrs by MTT assay; type: cell-based; outline: as §2
N2a [5] = assay: Cytotoxicity against mouse N2a cells assessed as reduction in cell viability incubated for 4 hrs by CCK-8 assay; type: cell-based; outline: as §2
ScN2a [6] = assay: Anti-prion activity against 22L prion protein in mouse ScN2a cells assessed as Scrapie prion protein level at 4 uM in presence of proteinase K by Western blotting analysis relative to control; type: cell-based; outline: as §1
ScN2a [7] = assay: Cytotoxicity against mouse ScN2a cells upto 10 uM; type: cell-based; outline: as §2
ScN2a [8] = assay: Anti-prion activity in mouse ScN2a cells at 1:5 Prp to compound concentration in absence of proteinase K by Western blotting analysis relative to control; type: functional
Outline: (§3)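 Filtered through 3 kDa centrifugal membrane; filtrate (or compound alone, with or without filtration) given to ScN2a cells 4 days. PK-digested/undigested lysates immunoblotted with W226; three independent experiments, control normalized to 100%.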

ScN2a [9] = assay: Anti-prion activity in mouse ScN2a cells at 1:1 Prp to compound concentration in presence of proteinase K by Western blotting analysis relative to control; type: functional; outline: as §3
ScGT1 [10] = assay: Anti-prion activity against RML prion protein in mouse ScGT1 cells assessed as Scrapie prion protein level at 4 uM in absence of proteinase K by Western blotting analysis relative to control; type: cell-based; outline: as §1
ScN2a [11] = assay: Anti-prion activity in mouse ScN2a cells in presence of proteinase K by Western blotting analysis relative to control; type: functional; outline: as §1
ScN2a [12] = assay: Anti-prion activity in mouse ScN2a cells at 1:1 Prp to compound concentration in absence of proteinase K by Western blotting analysis relative to control; type: functional; outline: as §3
ScN2a [13] = assay: Anti-prion activity against RML prion protein in mouse ScN2a cells assessed as Scrapie prion protein level at 4 uM in absence of proteinase K by Western blotting analysis relative to control; type: cell-based; outline: as §1
ScN2a [14] = assay: Anti-prion activity against RML prion protein in mouse ScN2a cells assessed as Scrapie prion protein level at 4 uM in presence of proteinase K by Western blotting analysis relative to control; type: cell-based; outline: as §1
ScN2a [15] = assay: Anti-prion activity against 22L prion protein in mouse ScN2a cells assessed as Scrapie prion protein level at 4 uM in absence of proteinase K by Western blotting analysis relative to control; type: cell-based; outline: as §1
ScN2a [16] = assay: Anti-prion activity in mouse ScN2a cells at 1:2 Prp to compound concentration in presence of proteinase K by Western blotting analysis relative to control; type: functional; outline: as §3
N2a [17] = assay: Anti-prion activity in mouse N2a cells assessed as effect on localization of cell membrane at 4 uM by immunofluorescence staining assay; type: functional, cell-based
Outline: (§4)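 N2a cells on poly-lysine coverslips treated with 0.4 or 4 µM. Chilled on ice 15 min, live surface staining with W226 (1:200) 20 min on ice, then fixed in 4% PFA and blocked in 7% goat serum. Alexa488 anti-mouse secondary 1 h, DAPI counterstain, confocal imaging of surface PrPC.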

ScN2a [18] = assay: Anti-prion activity in mouse ScN2a cells at 2:1 Prp to compound concentration in absence of proteinase K by Western blotting analysis relative to control; type: functional; outline: as §3
ScN2a [19] = assay: Anti-prion activity in mouse ScN2a cells in absence of proteinase K by Western blotting analysis relative to control; type: functional; outline: as §1
ScN2a [20] = assay: Anti-prion activity in mouse ScN2a cells at 1N in absence of proteinase K by Western blotting analysis relative to control; type: functional; outline: as §3
ScN2a [21] = assay: Anti-prion activity in mouse ScN2a cells at 1:2 Prp to compound concentration in absence of proteinase K by Western blotting analysis relative to control; type: functional; outline: as §3
ScN2a [22] = assay: Anti-prion activity in mouse ScN2a cells at 2:1 Prp to compound concentration in presence of proteinase K by Western blotting analysis relative to control; type: functional; outline: as §3
ScN2a [23] = assay: Anti-prion activity in mouse ScN2a cells at 1N in presence of proteinase K by Western blotting analysis relative to control; type: functional; outline: as §3
ScN2a [24] = assay: Anti-prion activity in mouse ScN2a cells at 1:5 Prp to compound concentration in presence of proteinase K by Western blotting analysis relative to control; type: functional; outline: as §3
ScGT1 [25] = assay: Anti-prion activity against 22L prion protein in mouse ScGT1 cells assessed as Scrapie prion protein level at 4 uM in presence of proteinase K by Western blotting analysis relative to control; type: cell-based; outline: as §1
ScGT1 [26] = assay: Anti-prion activity against 22L prion protein in mouse ScGT1 cells assessed as Scrapie prion protein level at 4 uM in absence of proteinase K by Western blotting analysis relative to control; type: cell-based; outline: as §1
[27] = Anti-prion activity against RML prion protein in mouse ScN2a cells in presence of proteinase K by Western blotting analysis; type: cell-based
Outline: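 ScN2a-RML cells treated 4 days with 8 concentrations from 0 to 4 µM. Lysates PK-digested (10 µg PK, 1 h, 37 °C) and ultracentrifuged. Pellets denatured in 8 M GdnHCl and coated on ELISA plates overnight at 4 °C. Detection with W226 (1.5 µg/mL), HRP secondary and TMB, A450. IC50 taken from the dose-response curve, with Western blot confirmation.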

N2a [28] = assay: Anti-prion activity in mouse N2a cells assessed as effect on localization of cell membrane at 0.4 uM by immunofluorescence staining assay; type: functional, cell-based; outline: as §4
ScGT1 [29] = assay: Anti-prion activity against RML prion protein in mouse ScGT1 cells assessed as Scrapie prion protein level at 4 uM in presence of proteinase K by Western blotting analysis relative to control; type: cell-based; outline: as §1

C/C(=N\Nc1ccnc2cc(Cl)ccc12)c1ccc2c(c1)N(CCN1CCOCC1)c1ccccc1S2
Activity (ScN2a [1]): 70.3% | Activity (ScN2a [2]): 95.3%

Cn1c(=O)c2cc(C(=O)N3CCC(Cc4ccccc4)CC3)sc2c2ccc(Cl)cc21
Activity (ScN2a [1]): 82.4% | Activity (N2a [3]): Non-Toxic | Activity (N2a [4]): Non-Toxic | Activity (N2a [5]): Non-Toxic | Activity (ScN2a [2]): 99.6%

Cc1cc(/C=N/Nc2ccnc3cc(Cl)ccc23)c(C)cc1/C=N/Nc1ccnc2cc(Cl)ccc12
Activity (ScN2a [1]): 70.9% | Activity (N2a [3]): Non-Toxic | Activity (N2a [4]): Non-Toxic | Activity (N2a [5]): Non-Toxic | Activity (ScN2a [2]): 63.8%

CCc1ccc(CNC(=O)CSc2c3c(nc4cc(Cl)ccc24)CCCC3)cc1
Activity (ScN2a [1]): 77.1% | Activity (N2a [3]): Non-Toxic | Activity (N2a [4]): Non-Toxic | Activity (N2a [5]): Non-Toxic | Activity (ScN2a [2]): 83.5%

C/C(=N\Nc1ccnc2cc(Cl)ccc12)c1ccc2c(c1)N(CCN1CCN(C)CC1)c1ccccc1S2
Activity (ScN2a [1]): 4.4% | Activity (ScN2a [2]): 55.9%

C/C(=N\Nc1ccnc2cc(Cl)ccc12)c1ccc2c(c1)N(CCCN(C)C)c1ccccc1S2
Activity (ScN2a [1]): 11.9% | Activity (ScN2a [2]): 68.7%

C/C(=N\Nc1ccnc2cc(Cl)ccc12)c1ccc2c(c1)Nc1ccccc1S2
Activity (ScN2a [6]): 5.1% | Activity (ScN2a [1]): 35.6% | Activity (ScN2a [7]): Non-Toxic | Activity (ScN2a [8]): 41% | Activity (ScN2a [9]): 90.1% | Activity (ScGT1 [10]): 42% | Activity (ScN2a [11]): 25.2% | Activity (ScN2a [12]): 117.6% | Activity (ScN2a [13]): 62.1% | Activity (ScN2a [14]): 9.4% | Activity (ScN2a [15]): 48.7% | Activity (ScN2a [16]): 65.7% | Activity (N2a [17]): inactive | Activity (N2a [3]): Non-Toxic | Activity (ScN2a [18]): 114.4% | Activity (ScN2a [19]): 48.8% | Activity (ScN2a [20]): 51.7% | Activity (N2a [4]): Non-Toxic | Activity (ScN2a [21]): 98.4% | Activity (N2a [5]): Non-Toxic | Activity (ScN2a [22]): 108.2% | Activity (ScN2a [23]): 22.6% | Activity (ScN2a [24]): 13.6% | Activity (ScGT1 [25]): 11% | Activity (ScGT1 [26]): 39.2% | IC50 [27]: 420 nM | Activity (N2a [28]): inactive | Activity (ScN2a [2]): 55.7% | Activity (ScGT1 [29]): 12.3%

COC(=O)c1ccc(COc2ccc(/C=N/Nc3ccnc4cc(Cl)ccc34)cc2OC)cc1
Activity (ScN2a [1]): 82.3% | Activity (N2a [3]): Non-Toxic | Activity (N2a [4]): Non-Toxic | Activity (N2a [5]): Non-Toxic | Activity (ScN2a [2]): 95.6%

Cn1c(=O)c2cc(C(=O)Nc3ccc(Oc4ccccc4)cc3)sc2c2ccc(Cl)cc21
Activity (ScN2a [1]): 94.4% | Activity (N2a [3]): Non-Toxic | Activity (N2a [4]): Non-Toxic | Activity (N2a [5]): Non-Toxic | Activity (ScN2a [2]): 92.5%

Cn1c(CSc2ccnc3cc(Cl)ccc23)nnc1SCC(=O)N1CCN(c2ccccc2)CC1
Activity (ScN2a [1]): 88% | Activity (N2a [3]): Non-Toxic | Activity (N2a [4]): Non-Toxic | Activity (N2a [5]): Non-Toxic | Activity (ScN2a [2]): 85.8%

O=C(Nc1ccc(Oc2ccccc2)cc1)c1cc2cc3ccc(Cl)cc3nc2o1
Activity (ScN2a [1]): 109% | Activity (N2a [3]): Non-Toxic | Activity (N2a [4]): Non-Toxic | Activity (N2a [5]): Non-Toxic | Activity (ScN2a [2]): 92.6%

C/C(=N\Nc1ccnc2cc(Cl)ccc12)c1ccc2c(c1)N(CCN(C)C)c1ccccc1S2
Activity (ScN2a [1]): 8.6% | Activity (ScN2a [2]): 60.2%

COc1ccc2nc(NC(=O)c3cc4c(=O)n(C)c5cc(Cl)ccc5c4s3)sc2c1
Activity (ScN2a [1]): 85.4% | Activity (N2a [3]): Non-Toxic | Activity (N2a [4]): Non-Toxic | Activity (N2a [5]): Non-Toxic | Activity (ScN2a [2]): 69.1%

C/C(=N\Nc1ccnc2cc(Cl)ccc12)c1ccc2c(c1)N(CCN1CCCCC1)c1ccccc1S2
Activity (ScN2a [1]): 13.6% | Activity (ScN2a [2]): 70.2%

CCOc1ccc(CNC(=O)CSc2c3c(nc4cc(Cl)ccc24)CCCC3)cc1
Activity (ScN2a [1]): 102% | Activity (N2a [3]): Non-Toxic | Activity (N2a [4]): Non-Toxic | Activity (N2a [5]): Non-Toxic | Activity (ScN2a [2]): 110%
